ChEMBL document CHEMBL1122494, “New selenium-75 labeled radiopharmaceuticals: selenonium analogues of dopamine” (J Med Chem, 1983)

How the values were obtained:
Type in all cases: ADME, organism-based
Rattus norvegicus [1] = assay: Distribution of Se-75 activity in Lung of female Sprague-Dawley Rat 5 min after iv administration of compound; conditions: in vivo
Summary of the method: (§1)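 Female Sprague-Dawley rats (100-300 g), five per group, got [75Se]selenonium salt in 0.2 mL saline (5-6 μCi) by lateral tail vein. They were killed by cardioectomy under chloroform anesthesia at the stated time. A sample of the large organ was weighed and gamma counted, and counts were converted to % injected dose/g. Values are mean and SEM of five.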

Rattus norvegicus [2] = assay: Distribution of Se-75 activity in blood of female Sprague-Dawley Rat 15 min after iv administration of compound; conditions: in vivo, 0.25 h
Summary of the method: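 Tail-vein injection of 5-6 μCi [75Se]selenonium salt in 0.2 mL saline into female Sprague-Dawley rats (100-300 g), five per group. Rats were killed by cardioectomy under chloroform anesthesia at the time point. Radioactivity was gamma counted and expressed as % injected dose/g, mean and SEM of five.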

Rattus norvegicus [3] = assay: Distribution of Se-75 activity in blood of female Sprague-Dawley Rat 240 min after iv administration of compound; conditions: in vivo, 4 h
Summary of the method: (§2)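 Female Sprague-Dawley rats (100-300 g) got 5-6 μCi of [75Se]selenonium salt in 0.2 mL saline via lateral tail vein. Groups of five were anesthetized with chloroform at set times and killed by cardioectomy. Tissues were rinsed, blotted and weighed, then gamma-counted. Values are % injected dose per gram, mean and SEM of five.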

Rattus norvegicus [4] = assay: Distribution of Se-75 activity in blood of female Sprague-Dawley Rat 30 min after iv administration of compound; conditions: in vivo, 0.5 h; summary of the method: as §2
Rattus norvegicus [5] = assay: Distribution of Se-75 activity in blood of female Sprague-Dawley Rat 5 min after iv administration of compound; conditions: in vivo; summary of the method: as §2
Rattus norvegicus [6] = assay: Distribution of Se-75 activity in Adrenal of female Sprague-Dawley Rat 5 min after iv administration of compound; conditions: in vivo
Summary of the method: (§3)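 Female Sprague-Dawley rats (100-300 g), five per group, got [75Se]selenonium salt by lateral tail vein: 0.2 mL saline with 5-6 μCi. Groups were killed by cardioectomy under chloroform anesthesia at the set times. The organ was taken intact, rinsed with saline, blotted, weighed and gamma counted. Values are % injected dose/g, mean and SEM of five.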

Rattus norvegicus [7] = assay: Distribution of Se-75 activity in Brain of female Sprague-Dawley Rat 15 min after iv administration of compound; conditions: in vivo, 0.25 h
Rattus norvegicus [8] = assay: Distribution of Se-75 activity in Brain of female Sprague-Dawley Rat 30 min after iv administration of compound; conditions: in vivo, 0.5 h
Rattus norvegicus [9] = assay: Distribution of Se-75 activity in Brain of female Sprague-Dawley Rat 5 min after iv administration of compound; conditions: in vivo
Rattus norvegicus [10] = assay: Distribution of Se-75 activity in Brain of female Sprague-Dawley Rat 60 min after iv administration of compound; conditions: in vivo, 1 h
Rattus norvegicus [11] = assay: Distribution of Se-75 activity in Heart of female Sprague-Dawley Rat 5 min after iv administration of compound; conditions: in vivo; summary of the method: as §3
Rattus norvegicus [12] = assay: Distribution of Se-75 activity in Heart of female Sprague-Dawley Rat 60 min after iv administration of compound; conditions: in vivo, 1 h; summary of the method: as §3
Rattus norvegicus [13] = assay: Distribution of Se-75 activity in Kidney of female Sprague-Dawley Rat 15 min after iv administration of compound; conditions: in vivo, 0.25 h; summary of the method: as §3
Rattus norvegicus [14] = assay: Distribution of Se-75 activity in Kidney of female Sprague-Dawley Rat 30 min after iv administration of compound; conditions: in vivo, 0.5 h; summary of the method: as §3
Rattus norvegicus [15] = assay: Distribution of Se-75 activity in Kidney of female Sprague-Dawley Rat 5 min after iv administration of compound; conditions: in vivo; summary of the method: as §3
Rattus norvegicus [16] = assay: Distribution of Se-75 activity in Kidney of female Sprague-Dawley Rat 60 min after iv administration of compound; conditions: in vivo, 1 h; summary of the method: as §3
Rattus norvegicus [17] = assay: Distribution of Se-75 activity in Liver of female Sprague-Dawley Rat 120 min after iv administration of compound; conditions: in vivo, 2 h; summary of the method: as §1
Rattus norvegicus [18] = assay: Distribution of Se-75 activity in Liver of female Sprague-Dawley Rat 15 min after iv administration of compound; conditions: in vivo, 0.25 h; summary of the method: as §1
Rattus norvegicus [19] = assay: Distribution of Se-75 activity in Liver of female Sprague-Dawley Rat 240 min after iv administration of compound; conditions: in vivo, 4 h; summary of the method: as §1
Rattus norvegicus [20] = assay: Distribution of Se-75 activity in Lung of female Sprague-Dawley Rat 15 min after iv administration of compound; conditions: in vivo, 0.25 h; summary of the method: as §1
Rattus norvegicus [21] = assay: Distribution of Se-75 activity in Lung of female Sprague-Dawley Rat 30 min after iv administration of compound; conditions: in vivo, 0.5 h; summary of the method: as §1
Rattus norvegicus [22] = assay: Distribution of Se-75 activity in Heart of female Sprague-Dawley Rat 15 min after iv administration of compound; conditions: in vivo, 0.25 h; summary of the method: as §3
Rattus norvegicus [23] = assay: Tissue radioactivity ratio in Heart to Blood 120 min after Intravenous Injection in rats; conditions: other tissue, 2 h
Summary of the method: (§4)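 Same rat biodistribution: female Sprague-Dawley rats (100-300 g), 5-6 μCi [75Se]selenonium salt in 0.2 mL saline iv by tail vein, five per time point, killed by cardioectomy under chloroform. Ratios are tissue-to-tissue quotients of gamma-counted % injected dose per gram in each organ (adrenal, heart, kidney, liver, blood).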

Rattus norvegicus [24] = assay: Tissue radioactivity ratio in Heart to Blood 15 min after Intravenous Injection in rats; conditions: other tissue, 0.25 h; summary of the method: as §4
Rattus norvegicus [25] = assay: Tissue radioactivity ratio in Heart to Blood 30 min after Intravenous Injection in rats; conditions: other tissue, 0.5 h; summary of the method: as §4
Rattus norvegicus [26] = assay: Tissue radioactivity ratio in adrenal to Kidney 120 min after Intravenous Injection in rats; conditions: in vivo, 2 h; summary of the method: as §4
Rattus norvegicus [27] = assay: Tissue radioactivity ratio in adrenal to Kidney 15 min after Intravenous Injection in rats; conditions: in vivo, 0.25 h; summary of the method: as §4
Rattus norvegicus [28] = assay: Tissue radioactivity ratio in adrenal to Kidney 240 min after Intravenous Injection in rats; conditions: in vivo, 4 h; summary of the method: as §4
Rattus norvegicus [29] = assay: Tissue radioactivity ratio in adrenal to Kidney 30 min after Intravenous Injection in rats; conditions: in vivo, 0.5 h; summary of the method: as §4
Rattus norvegicus [30] = assay: Tissue radioactivity ratio in adrenal to Kidney 5 min after Intravenous Injection in rats; conditions: in vivo; summary of the method: as §4
Rattus norvegicus [31] = assay: Tissue radioactivity ratio in adrenal to Liver 120 min after Intravenous Injection in rats; conditions: in vivo, 2 h; summary of the method: as §4
Rattus norvegicus [32] = assay: Tissue radioactivity ratio in adrenal to Liver 15 min after Intravenous Injection in rats; conditions: in vivo, 0.25 h; summary of the method: as §4
Rattus norvegicus [33] = assay: Tissue radioactivity ratio in adrenal to Liver 240 min after Intravenous Injection in rats; conditions: in vivo, 4 h; summary of the method: as §4
Rattus norvegicus [34] = assay: Tissue radioactivity ratio in adrenal to Liver 5 min after Intravenous Injection in rats; conditions: in vivo; summary of the method: as §4
Rattus norvegicus [35] = assay: Tissue radioactivity ratio in adrenal to Liver 60 min after Intravenous Injection in rats; conditions: in vivo, 1 h; summary of the method: as §4
Rattus norvegicus [36] = assay: Tissue radioactivity ratio in adrenal to blood 120 min after Intravenous Injection in rats; conditions: other tissue, 2 h; summary of the method: as §4
Rattus norvegicus [37] = assay: Tissue radioactivity ratio in adrenal to blood 15 min after Intravenous Injection in rats; conditions: other tissue, 0.25 h; summary of the method: as §4
Rattus norvegicus [38] = assay: Tissue radioactivity ratio in adrenal to blood 240 min after Intravenous Injection in rats; conditions: other tissue, 4 h; summary of the method: as §4
Rattus norvegicus [39] = assay: Tissue radioactivity ratio in adrenal to blood 30 min after Intravenous Injection in rats; conditions: other tissue, 0.5 h; summary of the method: as §4
Rattus norvegicus [40] = assay: Tissue radioactivity ratio in adrenal to blood 5 min after Intravenous Injection in rats; conditions: other tissue; summary of the method: as §4
Rattus norvegicus [41] = assay: Tissue radioactivity ratio in adrenal to blood 60 min after Intravenous Injection in rats; conditions: other tissue, 1 h; summary of the method: as §4
Rattus norvegicus [42] = assay: Tissue radioactivity ratio in adrenal to Kidney 60 min after Intravenous Injection in rats; conditions: in vivo, 1 h; summary of the method: as §4

Q: Which results are given for `COc1ccc(CC[Se+](C)C)cc1OC.[I-]`?
A: Dose/g (Rattus norvegicus [1]): 1.44%; Dose/g (Rattus norvegicus [2]): 0.26%; Dose/g (Rattus norvegicus [3]): 0.03%; Dose/g (Rattus norvegicus [4]): 0.22%; Dose/g (Rattus norvegicus [5]): 0.34%; Dose/g (Rattus norvegicus [6]): 0.86%; Dose/g (Rattus norvegicus [7]): 0.02%; Dose/g (Rattus norvegicus [8]): 0.02%; Dose/g (Rattus norvegicus [9]): 0.03%; Dose/g (Rattus norvegicus [10]): 0.01%; Dose/g (Rattus norvegicus [11]): 2.38%; Dose/g (Rattus norvegicus [12]): 0.27%; Dose/g (Rattus norvegicus [13]): 1.29%; Dose/g (Rattus norvegicus [14]): 0.99%; Dose/g (Rattus norvegicus [15]): 2.73%; Dose/g (Rattus norvegicus [16]): 0.53%; Dose/g (Rattus norvegicus [17]): 0.29%; Dose/g (Rattus norvegicus [18]): 1.93%; Dose/g (Rattus norvegicus [19]): 0.18%; Dose/g (Rattus norvegicus [20]): 0.097%; Dose/g (Rattus norvegicus [21]): 0.75%; Dose/g (Rattus norvegicus [22]): 1.16%; Ratio (Rattus norvegicus [23]): 2.12; Ratio (Rattus norvegicus [24]): 4.46; Ratio (Rattus norvegicus [25]): 2.64; Ratio (Rattus norvegicus [26]): 2.24; Ratio (Rattus norvegicus [27]): 0.68; Ratio (Rattus norvegicus [28]): 4; Ratio (Rattus norvegicus [29]): 0.95; Ratio (Rattus norvegicus [30]): 0.31; Ratio (Rattus norvegicus [31]): 2.55; Ratio (Rattus norvegicus [32]): 0.46; Ratio (Rattus norvegicus [33]): 3.55; Ratio (Rattus norvegicus [34]): 0.35; Ratio (Rattus norvegicus [35]): 1.14; Ratio (Rattus norvegicus [36]): 9.25; Ratio (Rattus norvegicus [37]): 3.39; Ratio (Rattus norvegicus [38]): 21.33; Ratio (Rattus norvegicus [39]): 4.27; Ratio (Rattus norvegicus [40]): 2.53; Ratio (Rattus norvegicus [41]): 5.92; Ratio (Rattus norvegicus [42]): 1.34
